Active and inactive are the calls of the source. The calls are words filed in the database; no cut-off is given here.
Experiments:
[1] = molecular target: T1, Cysteinyl leukotriene receptor 1 (Cavia porcellus) (UniProt Q2NNR5); experiment: Inhibition of leukotriene D4 induced bronchoconstriction in anesthetized guinea pigs after intravenous administration at a dose of 1 mg/kg; assay type: organism-based; set-up: dose 1 mg/kg
T1 sequence (whole entry): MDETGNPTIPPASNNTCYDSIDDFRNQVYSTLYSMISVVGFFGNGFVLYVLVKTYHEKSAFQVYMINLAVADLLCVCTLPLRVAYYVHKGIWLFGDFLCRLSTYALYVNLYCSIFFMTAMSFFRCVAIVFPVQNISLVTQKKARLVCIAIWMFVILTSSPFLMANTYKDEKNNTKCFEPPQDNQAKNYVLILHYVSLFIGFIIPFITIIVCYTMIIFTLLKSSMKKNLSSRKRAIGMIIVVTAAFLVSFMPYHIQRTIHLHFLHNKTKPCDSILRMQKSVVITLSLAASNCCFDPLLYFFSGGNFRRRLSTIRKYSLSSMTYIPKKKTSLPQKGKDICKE

[2] = molecular target: T1, Cysteinyl leukotriene receptor 1 (Cavia porcellus); experiment: Inhibitory activity of compound to block binding of radiolabeled leukotriene D4 to receptor sites in homogenized guinea pig lung at 10 uM
Outline: (§1)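 Lung from male Hartley guinea pigs (400–500 g), homogenized in sucrose/Tris pH 7.5 with protease inhibitors; 30000g membrane pellet in 10 mM PIPES pH 7.5, 50 mM NaCl. Binding: Tyrode, 0.1% BSA, 1 mM glycine, 1 mM cysteine, 3.5 nM [3H]LTD4, 100–200 µg protein, 20 °C, 30 min; glass-fiber filtration. Nonspecific with 10^-6 M LTD4. Triplicate screen at 10 µM; IC50 by linear regression.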

Cavia porcellus [3] = experiment: In vivo guinea pig bronchoconstriction against leukotriene C4 when administered a compound dose (mg/kg) intravenously; assay type: functional; details: Lung, iv, read-out: ID50 (the source's name)
Cavia porcellus [4] = experiment: In vivo guinea pig bronchoconstriction against leukotriene D4 when administered a compound dose (mg/kg) intravenously; assay type: functional; details: Lung, iv, read-out: ID50 (the source's name)
Outline: (§2)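 Male Hartley guinea pigs, 400–600 g, urethane 2 g/kg ip, jugular cannula, propranolol 0.1 mg/kg iv 5 min before challenge, succinylcholine 1.2 mg/kg iv, ventilated. Vehicle or drug iv 30 s before LTD4 25 µg/kg iv; tracheal pressure change.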

[5] = molecular target: T2, Cysteinyl leukotriene receptor 1 (Cavia porcellus, UniProt Q2NNR5); experiment: In vitro activity to inhibit binding of [3H]- leukotriene D4 to receptor sites in guinea pig lung membrane; assay type: cell membranes; outline: as §1
T2 sequence (Q2NNR5 whole entry): T1 sequence (whole entry)

Cavia porcellus [6] = species: Cavia porcellus; experiment: In vitro activity to inhibit SRS-A induced contraction of guinea pig ileum
Cavia porcellus [7] = species: Cavia porcellus; experiment: In vitro activity to inhibit leukotriene D4 induced contraction of guinea pig trachea; assay type: functional; details: read-out: pA2 (converted)
Outline: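 Guinea pig tracheal smooth muscle contracted by LTD4; pA2 and Schild slope reported.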

[8] = molecular target: T1, Cysteinyl leukotriene receptor 1 (Cavia porcellus); details: Lung, 10 uM
[9] = molecular target: T2, Cysteinyl leukotriene receptor 1; experiment: Inhibitory activity of compound to block binding of [3H]leukotriene D4 to Cysteinyl leukotriene D4 receptor sites in homogenized guinea pig lung; outline: as §1
Cavia porcellus [10] = experiment: Inhibition of leukotriene D4 induced bronchoconstriction in anesthetized guinea pigs after intravenous administration; assay type: functional; details: read-out: ID50 (the source's name); outline: as §2
Cavia porcellus [11] = experiment: Inhibition of leukotriene D4 induced bronchoconstriction in anesthetized guinea pigs after intravenous administration at a dose of 10 mg/kg; assay type: functional; outline: as §2
Cavia porcellus [12] = experiment: (§3) Inhibition of leukotriene D4 induced bronchoconstriction in anesthetized guinea pigs after aerosol administration as 1% solution; assay type: functional
Outline: (§4)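 Guinea pigs given propranolol 0.1 mg/kg iv 5 min before 5-min ultrasonic nebulizer exposure to aqueous, NaOH-neutralized drug (% w/v) or distilled water, breathing spontaneously. LTD4 50 µg/kg iv 30 s after exposure; tracheal pressure change.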

Cavia porcellus [13] = experiment: as §3; assay type: functional, organism-based; outline: as §4
Cavia porcellus [14] = experiment: Activity against platelet activating factor in guinea pig (when administered at a concentration of 1%, by aerosol); Not active; assay type: functional, organism-based
Cavia porcellus [15] = experiment: Inhibitory activity to inhibit arachidonic acid induced bronchoconstriction (when administered at a concentration of 1%, by aerosol); Not active; assay type: functional, organism-based
Cavia porcellus [16] = experiment: Activity against histamine induced bronchoconstriction in guinea pig (when administered at a concentration of 1%, by aerosol); Not active; assay type: functional, organism-based
Cavia porcellus [17] = experiment: In vivo guinea pig bronchoconstriction against leukotriene E4 when administered a compound dose(mg/kg) intravenously; assay type: functional; details: Lung, iv, read-out: ID50 (the source's name)
Cavia porcellus [18] = experiment: Time taken for inhibition of antigen induced bronchoconstriction in guinea pig to decrease to 40%, compound administered at a concentration of 1%, for 5 min by aerosol; assay type: organism-based; details: in vivo, inhaled_or_intranasal
Outline: (§5)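 Aerosol guinea pig bronchoconstriction with antigen challenge; drug given as 1% nebulized solution for 5 min. Duration taken as time for inhibition to fall to 40%.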

Cavia porcellus [19] = experiment: Activity against histamine induced bronchoconstriction in guinea pig, no significant inhibition when compound dose (10 mg/kg) given intravenously; Not active.; assay type: functional, organism-based
[20] = molecular target: Dual specificity calcium/calmodulin-dependent 3',5'-cyclic nucleotide phosphodiesterase 1A (Bos taurus, UniProt P14100); experiment: Inhibition of bovine heart Phosphodiesterase 1A
Dual specificity calcium/calmodulin-dependent 3',5'-cyclic nucleotide phosphodiesterase 1A, sequence (P14100 whole entry): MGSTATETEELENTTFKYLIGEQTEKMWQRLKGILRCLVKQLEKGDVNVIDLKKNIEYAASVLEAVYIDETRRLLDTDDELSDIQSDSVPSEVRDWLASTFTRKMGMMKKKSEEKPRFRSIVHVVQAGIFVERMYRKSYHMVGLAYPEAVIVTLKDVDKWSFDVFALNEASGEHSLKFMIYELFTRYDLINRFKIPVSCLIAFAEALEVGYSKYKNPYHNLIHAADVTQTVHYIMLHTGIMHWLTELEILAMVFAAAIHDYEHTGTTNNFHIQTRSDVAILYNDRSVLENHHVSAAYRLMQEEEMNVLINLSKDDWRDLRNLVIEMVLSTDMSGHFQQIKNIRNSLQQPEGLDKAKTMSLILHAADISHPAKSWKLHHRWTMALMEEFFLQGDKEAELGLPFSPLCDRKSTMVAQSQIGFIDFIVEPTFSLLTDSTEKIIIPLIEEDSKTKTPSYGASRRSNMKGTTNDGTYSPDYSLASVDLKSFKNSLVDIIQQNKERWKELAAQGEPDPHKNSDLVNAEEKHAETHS

Cavia porcellus [21] = experiment: Activity against platelet activating factor in guinea pig, no significant inhibition when compound dose (10 mg/kg) given intravenously; Not active.; assay type: functional, organism-based
Cavia porcellus [22] = species: Cavia porcellus; experiment: In vitro activity to inhibit SRS-A induced contraction of guinea pig ileum; remark: listed apart in the source
Cavia porcellus [23] = experiment: (§6) Duration of action of leukotriene E4 as time for inhibition to decrease to 40%, compound administered at a concentration of 1%,for 5 min by aerosol; assay type: ADME, organism-based; details: guinea pig, in vivo, inhaled_or_intranasal
Outline: (§7)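 Aerosol guinea pig bronchoconstriction with LTE4 challenge; drug given as 1% nebulized solution for 5 min. Duration taken as time for inhibition to fall to 40%.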

Cavia porcellus [24] = experiment: In vivo guinea pig bronchoconstriction against leukotriene C4 when administered at a concentration of 1%, by aerosol; NS means no significant inhibition.; assay type: functional, organism-based; details: Lung
Cavia porcellus [25] = experiment: (§8) Duration of action of leukotriene D4 as time for inhibition to decrease to 40%, compound was administered at a dose of 10 mg/kg; assay type: ADME, organism-based; set-up: dose 10 mg/kg; details: guinea pig, in vivo
Outline: (§9)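 Intravenous guinea pig bronchoconstriction with LTD4 challenge; drug 10 mg/kg iv. Duration taken as time for inhibition to fall to 40%.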

Cavia porcellus [26] = experiment: In vivo guinea pig bronchoconstriction against leukotriene B4 (when administered at a concentration of 1%, by aerosol); Not active; details: Lung
Cavia porcellus [27] = experiment: (§10) Duration of action of leukotriene E4 as time for inhibition to decrease to 40%, compound was administered at a dose of 10 mg/kg; assay type: ADME, organism-based; set-up: dose 10 mg/kg; details: guinea pig, in vivo
Outline: (§11)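 Intravenous guinea pig bronchoconstriction with LTE4 challenge; drug 10 mg/kg iv. Duration taken as time for inhibition to fall to 40%.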

Cavia porcellus [28] = experiment: Duration of action of leukotriene D4 as time for inhibition to decrease to 40%, when compound was administered at a concentration of 1%, for 5 min by aerosol; assay type: ADME, organism-based; details: guinea pig, in vivo, inhaled_or_intranasal
Outline: (§12)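 Aerosol guinea pig bronchoconstriction with LTD4 challenge; drug given as 1% nebulized solution for 5 min. Duration taken as time for inhibition to fall to 40%.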

[29] = test system: Cysteinyl leukotriene receptor 1 (Cavia porcellus); experiment: Inhibitory activity of compound to block binding of radiolabeled Cysteinyl leukotriene D4 receptor sites in homogenized guinea pig lung at 10 uM
[30] = Inhibitory activity to inhibit Inophore-induced arachidonic acid metabolism (inhibition of PGE-2 formation) in rat; assay type: functional
Outline: (§13)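 Rat peritoneal macrophages adhered 90 min at 37 °C, labeled with [14C]arachidonic acid 90 min, washed. Compound 30 min at 37 °C, then A23187 0.5 µM for 20 min. LTB4 and PGE2 in medium by radioimmunoassay.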

Cavia porcellus [31] = experiment: Duration of action of leukotriene D4 as time for inhibition to decrease to 40%, compound was administered at a concentration 1%, for 5 min by aerosol; assay type: functional; outline: as §12
Cavia porcellus [32] = experiment: as §10; assay type: functional; outline: as §11
Cavia porcellus [33] = species: Cavia porcellus; experiment: Activity against platelet activating factor in guinea pig, no significant inhibition at concentration of 1% by aerosol; NA means inactive; assay type: functional, organism-based
Cavia porcellus [34] = experiment: Time taken for inhibition of antigen induced bronchoconstriction in guinea pig to decrease to 40%, compound was administered at a concentration of 1%, for 5 min by aerosol; assay type: functional; outline: as §5
Cavia porcellus [35] = experiment: Activity against platelet activating factor in guinea pig, no significant inhibition when compound dose (10 mg/kg) given intravenously; NA means inactive; assay type: functional, organism-based
[36] = molecular target: T1, Cysteinyl leukotriene receptor 1 (Cavia porcellus); experiment: Inhibitory activity of compound to block binding of [3H]leukotriene D4 to Cysteinyl L-Cysteinyl leukotriene D4 receptor sites in homogenized guinea pig lung at 10 uM; outline: as §1
Rattus norvegicus = species: Rattus norvegicus; experiment: Inhibitory activity to inhibit Inophore-induced arachidonic acid metabolism (inhibition of LTB4 formation) in rat; assay type: functional, organism-based; outline: as §13
Cavia porcellus [37] = species: Cavia porcellus; experiment: Inhibitory activity to inhibit antigen induced bronchoconstriction in guinea pig; assay type: functional
Cavia porcellus [38] = experiment: as §6; assay type: functional; outline: as §7
Cavia porcellus [39] = species: Cavia porcellus; experiment: Activity against histamine induced bronchoconstriction in guinea pig, no significant inhibition at concentration of 1% by aerosol; NA means inactive; assay type: functional, organism-based
Cavia porcellus [40] = experiment: Activity against histamine induced bronchoconstriction in guinea pig, no significant inhibition when compound dose (10 mg/kg) given intravenously; NA means inactive; assay type: functional, organism-based
Cavia porcellus [41] = experiment: as §8; assay type: functional; outline: as §9

| Compound | inhibition [2] [%] | IC50 [9] [µM] | IC50 (Cavia porcellus [13]) [% conc] | ED50 (Cavia porcellus [3]) [mg/kg] | ED50 (Cavia porcellus [4]) [mg/kg] | Kb (Cavia porcellus [7]) [µM] | ED50 (Cavia porcellus [10]) [mg/kg] | inhibition in vivo at 10 mg/kg (Cavia porcellus [11]) [%] | Inhibition (Cavia porcellus [12]) [%] | ED50 (Cavia porcellus [17]) [mg/kg] | IC50 [20] [µM] | IC50 (Cavia porcellus [22]) [µM] | other results |
| --- | --- | --- | --- | --- | --- | --- | --- | --- | --- | --- | --- | --- | --- |
| CCCc1c(OCCCCCOc2cc3c(cc2C(C)=O)CCC(C(=O)O)O3)ccc(C=O)c1O (configuration not stated) | 0 | – | – | – | – | – | – | – | – | – | – | – | inhibition [1]: 0% |
| CCCc1c(OCCCCCOc2cc3c(cc2C(C)=O)CC[C@@H](C(=O)O)O3)ccc(C(C)=O)c1O | – | – | – | 4 | 3 | 0.631 | – | – | – | – | – | – | IC50 [5]: 5 µM; IC50 (Cavia porcellus [6]): 0.06 µM |
| CCCc1c(OCCCCCOc2cc3c(cc2C(C)=O)CCC(CCC)(C(=O)O)O3)ccc(C(C)=O)c1O (configuration not stated) | – | 2 | 0.9 | – | – | – | 8 | 56 | 51 | – | – | – | inhibition [8]: 70% |
| CCCc1c(OCC(O)COc2ccc3c(=O)cc(C(=O)O)oc3c2CCC)ccc(C(C)=O)c1O (configuration not stated) [FPL-55712] | – | – | 0.5 | 6 | 2 | 1 | 2 | 92 | 64 | 1 | 40 | 0.05 | inhibition (Cavia porcellus [14]): inactive; inhibition (Cavia porcellus [15]): inactive; inhibition (Cavia porcellus [16]): inactive; Duration (Cavia porcellus [18]): 270 min; inhibition (Cavia porcellus [19]): inactive; inhibition (Cavia porcellus [21]): inactive; Duration (Cavia porcellus [23]): 50 min; inhibition (Cavia porcellus [24]): inactive; Duration (Cavia porcellus [25]): 6 min; inhibition (Cavia porcellus [26]): inactive; Duration (Cavia porcellus [27]): 6 min; Duration (Cavia porcellus [28]): 60 min |

More lines, main results first:

| inhibition [2] [%] | IC50 [9] [µM] | IC50 (Cavia porcellus [13]) [% conc] | Compound | ED50 (Cavia porcellus [3]) [mg/kg] | ED50 (Cavia porcellus [4]) [mg/kg] | Kb (Cavia porcellus [7]) [µM] | ED50 (Cavia porcellus [10]) [mg/kg] | inhibition in vivo at 10 mg/kg (Cavia porcellus [11]) [%] | Inhibition (Cavia porcellus [12]) [%] | ED50 (Cavia porcellus [17]) [mg/kg] | IC50 [20] [µM] | IC50 (Cavia porcellus [22]) [µM] | other results |
| --- | --- | --- | --- | --- | --- | --- | --- | --- | --- | --- | --- | --- | --- |
| 39 | – | – | CCCc1c(OCCCCCCCOc2cc3c(cc2C(C)=O)CCC(C(=O)O)O3)ccc(C(C)=O)c1O (configuration not stated) | – | – | – | – | – | 44 | – | – | – | inhibition [29]: 39% |
| – | 4 | 0.007 | CCCc1c(OCCCCCOc2cc3c(cc2C(C)=O)CCC(C(=O)O)O3)ccc(C(C)=O)c1O (configuration not stated) [ABLUKAST] | 3 | 5 | 0.251 | 5 | 93 | 89 | 1 | 36 | 0.06 | IC50 [30]: 7 µM; Duration (Cavia porcellus [31]): 150 min; Duration (Cavia porcellus [32]): 40 min; inhibition (Cavia porcellus [33]): inactive; Duration (Cavia porcellus [34]): 250 min; inhibition (Cavia porcellus [35]): inactive; inhibition [36]: 70%; IC50 (Rattus norvegicus): 4 µM; Inhibition (Cavia porcellus [37]): 0.027%; Duration (Cavia porcellus [38]): 90 min; inhibition (Cavia porcellus [39]): inactive; inhibition (Cavia porcellus [40]): inactive; Duration (Cavia porcellus [41]): 40 min |

— ChEMBL document CHEMBL1124636, “3,4-Dihydro-2H-1-benzopyran-2-carboxylic acids and related compounds as leukotriene antagonists” (J Med Chem, 1989)
